According to PMC9486889 (Japanese Journal of Clinical Oncology, 2022):

Columns and labels:
[1] = Plasma and urine pharmacokinetics, Cycle 1; format: in vivo, Japanese patients
Summary of the method: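 Oral 30 or 40 mg BIW. In Cycle 1, plasma was sampled on Days 1 and 25 from pre-dose to 72 h post-dose. Urine was collected in three 24-h intervals after the Day 1 and Day 25 doses. Parent drug and metabolites were measured by LC/MS–MS. The PK population received ≥1 Cycle 1 dose and had ≥1 measured post-dose concentration.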

[2] = test system: relapsed or refractory non-Hodgkin's lymphoma; assay: Anti-tumor activity; format: in vivo, Japanese patients
[3] = Cardiovascular assessments; format: in vivo, Japanese patients
[4] = test system: HDAC1; conditions: cited from earlier work
[5] = test system: HDAC2; conditions: cited from earlier work
[6] = test system: HDAC3; conditions: cited from earlier work
[7] = test system: HDAC10; conditions: cited from earlier work
[8] = pre-clinical study, no reference given; cited from earlier work
[9] = 40 mg BIW cohort, seven patients
[10] = NHL other than ATL, 30 mg BIW, 5 patients
[11] = NHL other than ATL, 40 mg BIW, 3 patients

Nc1cc(F)ccc1NC(=O)c1ccc(CNC(=O)/C=C/c2cccnc2)cc1 [HBI-8000, tucidinostat]
Administered dose excreted unchanged in urine over the dosing interval, average ([1]; 30 mg cohort): 25.3%
Administered dose excreted unchanged in urine over the dosing interval, average ([1]; 40 mg cohort): 21.9%
half-life ([1]; human, plasma, oral, 40 mg, Mean t1/2, 30 and 40 mg, Days 1 and 25): 17.1 to 21.6 h
AUC(0-inf) ([1]; human, plasma, po, 30 mg): 4000 ng·h/mL
AUC(0-inf) ([1]; human, plasma, po, 40 mg): 7160 ng·h/mL
Tmax ([1]; human, plasma, po, 40 mg, Median tmax, single and repeat oral administration, 30 and 40 mg): 2.42 to 5 h
Stable disease after the first cycle ([2]; 30 mg BIW cohort): three of six
Disease control (CR + CRu + PR + SD) ([2]; 30 mg BIW cohort, six patients): 66.7%
ORR ([2]; 30 mg BIW cohort, six patients): 16.7%
Objective response ([2]; 40 mg BIW cohort): five of seven
Partial responders with adult T-cell leukemia-lymphoma ([2]; 40 mg BIW cohort): three
Disease control (CR + CRu + PR + SD) [2, 9]: 100%
ORR [2, 9]: 71.4%
Best overall response: PR ([2]; ATL, 30 mg BIW, 1 patient): 0 (0) n (%)
Best overall response: SD ([2]; ATL, 30 mg BIW, 1 patient): 1 (100) n (%)
Disease control (CR, PR or SD) ([2]; ATL, 30 mg BIW, 1 patient): 1 (100) n (%)
Objective response (CR or PR) ([2]; ATL, 30 mg BIW, 1 patient): 0 (0.0) n (%)
Best overall response: PR ([2]; ATL, 40 mg BIW, 4 patients): 3 (75.0) n (%)
Best overall response: SD ([2]; ATL, 40 mg BIW, 4 patients): 1 (25.0) n (%)
Disease control (CR, PR or SD) ([2]; ATL, 40 mg BIW, 4 patients): 4 (100) n (%)
Objective response (CR or PR) ([2]; ATL, 40 mg BIW, 4 patients): 3 (75.0) n (%)
Objective response ([2]; NHL other than ATL, 30 mg BIW cohort): 20%
Best overall response: CR [2, 10]: 0 (0) n (%)
Best overall response: CRu [2, 10]: 1 (20.0) n (%)
Best overall response: PD [2, 10]: 2 (40.0) n (%)
Best overall response: SD [2, 10]: 2 (40.0) n (%)
Disease control (CR, CRu, PR or SD) [2, 10]: 3 (60.0) n (%)
Objective response (CR, CRu or PR) [2, 10]: 1 (20.0) n (%)
Objective response ([2]; NHL other than ATL, 40 mg BIW cohort): 66.7%
Best overall response: CR [2, 11]: 1 (33.3) n (%)
Best overall response: CRu [2, 11]: 1 (33.3) n (%)
Best overall response: PD [2, 11]: 0 (0) n (%)
Best overall response: SD [2, 11]: 1 (33.3) n (%)
Disease control (CR, CRu, PR or SD) [2, 11]: 3 (100) n (%)
Objective response (CR, CRu or PR) [2, 11]: 2 (66.7) n (%)
Responses in patients with ATL ([2]; both cohorts): three out of five
Absolute QTcF >450 ms ([3]; 30 mg BIW cohort): three
QTcF increase of >30 ms from baseline ([3]; 40 mg BIW cohort): three
Absolute QTcF prolonged to >500 ms ([3]; both cohorts): none
QTcF increase >60 ms from baseline ([3]; both cohorts): none
Inhibition of HDAC activity [4]: selectively inhibits
Inhibition of HDAC activity [5]: selectively inhibits
Inhibition of HDAC activity [6]: selectively inhibits
Inhibition of HDAC activity [7]: selectively inhibits
Effect on cardiovascular system including changes in QTc prolongation [8]: did not induce any effect
